From ChEMBL document CHEMBL4351014, “Bis(het)aryl-1,2,3-triazole quinuclidines as α7 nicotinic acetylcholine receptor ligands: Synthesis, structure affinity relationships, agonism activity, [18F]-radiolabeling and PET study in rats” (Eur J Med Chem, 2019) come the findings set out here.

The nature of series [1]: Drug uptake in rat brain hypothalamus at 7.3 +/- 0.44 MBq, iv and measured after 1 hr by gamma counting analysis. The format is ADME, organism-based. To be noted: in vivo. In outline: (§1)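 Male Wistar rats (250-300 g, n=6 per group) under isoflurane received 0.3 mL tracer i.v. via the penis vein; MLA groups got methyllycaconitine 1 mg/kg i.v. 15 min before. Decapitated at 1 h. Frontal cortex, hippocampus, hypothalamus, striatum and cerebellum weighed and gamma counted (48% efficiency). %ID/g calculated against standard dilutions of the injectate, mean ± SEM.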

Series [2] can be described thus: Ratio of drug uptake in rat brain striatum to cerebellum at 7.3 +/- 0.44 MBq, iv and measured after 1 hr by gamma counting analysis. It counts as ADME, organism-based. The note with it: in vivo.
Series [3] in a line: Drug uptake in rat brain hippocampus at 7.3 +/- 0.44 MBq, iv and measured after 1 hr by gamma counting analysis. It counts as ADME, organism-based. The note with it: in vivo. In outline: as §1
A short description of series [4]: Drug uptake in rat brain frontal cortex at 7.3 +/- 0.44 MBq, iv and measured after 1 hr by gamma counting analysis. The format is ADME, organism-based. To be noted: in vivo. The gist of the method:
as §1

A short description of series [5]: Drug uptake in rat brain frontal cortex at 7.3 +/- 0.44 MBq, iv pretreated with alpha7 nAChR antagonist methyllycaconitine for 15 mins followed by compound addition and measured after 1 hr by gamma counting analysis. It counts as organism-based. To be noted: in vivo. The gist of the method: as §1
A short description of series [6]: Ratio of drug uptake in rat brain frontal cortex to cerebellum at 7.3 +/- 0.44 MBq, iv and measured after 1 hr by gamma counting analysis. It counts as ADME, organism-based. The note with it: in vivo.
A short description of series [7]: Stability of the compound in rat plasma measured up to 4 hrs by HPLC analysis. It counts as ADME, organism-based. To be noted: read-out: Stability. In outline: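 100 μL radiotracer mixed with 1 mL rat plasma at 37 °C. Acetonitrile added, organic layer filtered and analysed by radio-HPLC on a C18 column at 30 min, 1, 2 and 4 h. Repeated twice with different radiotracer preparations.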

The nature of series [8]: Drug uptake in rat brain hippocampus at 7.3 +/- 0.44 MBq, iv pretreated with alpha7 nAChR antagonist methyllycaconitine for 15 mins followed by compound addition and measured after 1 hr by gamma counting analysis. To be noted: in vivo. It counts as organism-based. In outline:
as §1

The nature of series [9]: Drug uptake in rat brain at 37MBq, iv administrated and measured during 71 mins of acquisition by PET-CT analysis. To be noted: in vivo. The format is ADME, organism-based. In outline:
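Rats given a 37 MBq i.v. bolus and scanned on a microPET-CT for 71 min. Images reconstructed by 2-D OSEM; summed frames from 49-71 min shown.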

The nature of series [10]: Drug uptake in rat brain striatum at 7.3 +/- 0.44 MBq, iv and measured after 1 hr by gamma counting analysis. The format is ADME, organism-based. The note with it: in vivo. In outline: as §1
Series [11] is described as follows: Drug uptake in rat brain hypothalamus at 7.3 +/- 0.44 MBq, iv pretreated with alpha7 nAChR antagonist methyllycaconitine for 15 mins followed by compound addition and measured after 1 hr by gamma counting analysis. To be noted: in vivo. The format is organism-based. The gist of the method: as §1
The nature of series [12]: Drug uptake in rat brain cerebellum at 7.3 +/- 0.44 MBq, iv pretreated with alpha7 nAChR antagonist methyllycaconitine for 15 mins followed by compound addition and measured after 1 hr by gamma counting analysis. It counts as organism-based. To be noted: in vivo. In outline: as §1
Series [13] can be described thus: Drug uptake in rat brain cerebellum at 7.3 +/- 0.44 MBq, iv and measured after 1 hr by gamma counting analysis. It counts as ADME, organism-based. To be noted: in vivo. In outline:
as §1

Series [14] can be described thus: Ratio of drug uptake in rat brain hippocampus to cerebellum at 7.3 +/- 0.44 MBq, iv and measured after 1 hr by gamma counting analysis. It counts as ADME, organism-based. The note with it: in vivo.
Series [15] is described as follows: Drug uptake in rat brain striatum at 7.3 +/- 0.44 MBq, iv pretreated with alpha7 nAChR antagonist methyllycaconitine for 15 mins followed by compound addition and measured after 1 hr by gamma counting analysis. It counts as organism-based. To be noted: in vivo. In outline: as §1
Series [16] is described as follows: Drug uptake in rat brain hippocampus at 6.5 +/- 0.46 MBq, iv and measured after 1 hr by gamma counting analysis. The format is ADME, organism-based. The note with it: in vivo. In outline:
as §1

The nature of series [17]: Drug uptake in rat brain striatum at 6.5 +/- 0.46 MBq, iv pretreated with alpha7 nAChR antagonist methyllycaconitine for 15 mins followed by compound addition and measured after 1 hr by gamma counting analysis. To be noted: in vivo. It counts as organism-based. In outline:
as §1

Series [18] in a line: Stability of the compound in 100% ethanol measured up to 4 hrs by HPLC analysis. It counts as physicochemical.
A short description of series [19]: Drug uptake in rat brain hypothalamus at 6.5 +/- 0.46 MBq, iv and measured after 1 hr by gamma counting analysis. The note with it: in vivo. The format is ADME, organism-based. The gist of the method: as §1
Series [20] can be described thus: Drug uptake in rat brain hypothalamus at 6.5 +/- 0.46 MBq, iv pretreated with alpha7 nAChR antagonist methyllycaconitine for 15 mins followed by compound addition and measured after 1 hr by gamma counting analysis. The format is organism-based. The note with it: in vivo. The gist of the method:
as §1

Series [21] in a line: Drug uptake in rat brain hippocampus at 6.5 +/- 0.46 MBq, iv pretreated with alpha7 nAChR antagonist methyllycaconitine for 15 mins followed by compound addition and measured after 1 hr by gamma counting analysis. The note with it: in vivo. It counts as organism-based. The gist of the method:
as §1

Series [22] in a line: Stability of the compound in 0.9% sodium chloride/ethanol solution by HPLC analysis. It counts as physicochemical.
Series [23] in a line: Drug uptake in rat brain frontal cortex at 6.5 +/- 0.46 MBq, iv pretreated with alpha7 nAChR antagonist methyllycaconitine for 15 mins followed by compound addition and measured after 1 hr by gamma counting analysis. The note with it: in vivo. The format is organism-based. The gist of the method:
as §1

Series [24] is described as follows: Drug uptake in rat brain striatum […], iv and measured after 1 hr by gamma counting analysis. The format is ADME, organism-based. The note with it: in vivo. The gist of the method:
as §1

Series [25] is described as follows: Drug uptake in rat brain cerebellum at 6.5 +/- 0.46 MBq, iv pretreated with alpha7 nAChR antagonist methyllycaconitine for 15 mins followed by compound addition and measured after 1 hr by gamma counting analysis. The format is organism-based. The note with it: in vivo. In outline:
as §1

Series [26] can be described thus: Drug uptake in rat brain frontal cortex at 6.5 +/- 0.46 MBq, iv and measured after 1 hr by gamma counting analysis. It counts as ADME, organism-based. To be noted: in vivo. The gist of the method:
as §1

Series [27] is described as follows: Ratio of drug uptake in rat brain frontal cortex to cerebellum at 6.5 +/- 0.46 MBq, iv and measured after 1 hr by gamma counting analysis. It counts as ADME, organism-based. The note with it: in vivo.
Series [28] is described as follows: Drug uptake in rat brain cerebellum at 6.5 +/- 0.46 MBq, iv and measured after 1 hr by gamma counting analysis. It counts as ADME, organism-based. The note with it: in vivo. The gist of the method: as §1

With `[18F]c1ccc(-c2ccc(-c3cn([C@H]4CN5CCC4CC5)nn3)s2)cn1`, the Drug uptake in series [1] was 0.59 % ID/g; in series [3], 0.78 % ID/g; in [4], 0.85 % ID/g; in series [5], “Active”; in series [8] it was “Active”; in [9], “Active”. Also, the Drug uptake is recorded as 0.76 % ID/g in [10]; “Active” in series [11]; “Active” in [12]; 0.58 % ID/g in [13]; “Active” in series [15]. The results for the Ratio in [2], in series [6] and in series [14] were 1.31, 1.47 and 1.34, respectively. In addition, the remaining at 4 h in series [7] is more than 95%.
In the case of `[18F]Cc1ccc(-c2ccc(-c3cn([C@H]4CN5CCC4CC5)nn3)s2)cc1`, the Drug uptake in [16] is listed as 0.43 % ID/g; in series [17], “Active”; in [19], 0.42 % ID/g; in series [9] it was “Active”; in series [20] it was “Active”; in [21] it was “Active”. For the same molecule, the Drug uptake result is “Active” in [23]; 0.44 % ID/g in [24]; “Active” in series [25]; 0.56 % ID/g in series [26]; 0.44 % ID/g in series [28]. Besides, the Stability result in series [18] is “Stable”; in series [22], “Unstable”. The remaining at 4 h in series [7] was more than 95%. In addition, the Ratio in series [27] is reported as 1.29.
